Assay results: ChEMBL document CHEMBL4715693, “Synthesis and antiviral properties of novel indole-based thiosemicarbazides and 4-thiazolidinones” (Bioorg Med Chem, 2016)
≈ marks a conversion by molar mass, not a printed value.

Experiments:
[1] = Selectivity index, ratio of MCC for human HeLa cells to EC50 for Respiratory syncytial virus infected in human HeLa cells; format: toxicity, cell-based
Summary of the method: (§1)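 HeLa cells infected concurrently with addition of serial compound dilutions, 3–6 days at 37 °C. CPE inhibition scored microscopically for EC50; MCC from minimal alteration of cell morphology by microscopy; index = MCC divided by EC50.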

Vaccinia virus = test: Antiviral activity against Vaccinia virus infected in human HEL cells assessed as reduction in virus-induced cytopathic effect incubated for 3 to 6 days by light microscopic analysis; format: functional, organism-based; conditions: Orthopoxvirus vaccinia
[2] = test system: Respiratory syncytial virus; test: Antiviral activity against Respiratory syncytial virus infected in human HeLa cells assessed as reduction in virus-induced cytopathic effect incubated for 3 to 6 days by light microscopic analysis; format: functional, organism-based
Summary of the method: (§2)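 CPE reduction assay: virus and serial compound dilutions added together to subconfluent HeLa (vesicular stomatitis, Coxsackie B4, respiratory syncytial) or Vero (Coxsackie B4, Sindbis, Punta Toro) cultures. Incubated 3–6 days at 37 °C. […] Mean ± SEM of three independent tests.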

[3] = test system: Human immunodeficiency virus 1; test: Antiviral activity against Human immunodeficiency virus 1 infected in human MT4 cells assessed as reduction in virus-induced cytopathic effect incubated for 3 to 6 days by light microscopic analysis; format: functional, organism-based; conditions: Human immunodeficiency virus 1, MT4
MT4 = test: Cytotoxicity against human MT4 cells assessed as reduction in cell viability incubated for 3 to 6 days by MTS assay; format: cell-based; conditions: time 3-6 day
Summary of the method: (§3)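 CRFK or MT4 cells were exposed to serial compound dilutions alongside the antiviral assays for 3–6 days at 37 °C.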

[4] = test system: Mammalian orthoreovirus 1; test: Antiviral activity against Mammalian orthoreovirus 1 infected in African green monkey Vero cells assessed as reduction in virus-induced cytopathic effect incubated for 3 to 6 days by light microscopic analysis; format: functional, organism-based; conditions: Mammalian orthoreovirus 1, Vero
Felid alphaherpesvirus 1 = test: Antiviral activity against Feline herpesvirus infected in cat CRFK cells assessed as reduction in virus-induced cytopathic effect incubated for 3 to 6 days by light microscopic analysis; format: functional, organism-based; conditions: Felid alphaherpesvirus 1, CRFK
Human alphaherpesvirus 2 = test: Antiviral activity against Herpes simplex virus 2 infected in human HEL cells assessed as reduction in virus-induced cytopathic effect incubated for 3 to 6 days by light microscopic analysis; format: functional, cell-based; conditions: Human alphaherpesvirus 2, HEL
[5] = test system: Vesicular stomatitis virus; test: Antiviral activity against Vesicular stomatitis virus infected in human HeLa cells assessed as reduction in virus-induced cytopathic effect incubated for 3 to 6 days by light microscopic analysis; format: functional, organism-based
Summary of the method: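 CPE reduction assay: virus and serial compound dilutions added together to subconfluent HeLa (vesicular stomatitis, Coxsackie B4, respiratory syncytial) or Vero (Coxsackie B4, Sindbis, Punta Toro) cultures. Incubated 3–6 days at 37 °C. Mean ± SEM of three independent tests.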

[6] = Cytotoxicity against human HeLa cells assessed as changes in cell morphology incubated for 3 to 6 days by light microscopic analysis; format: cell-based; conditions: time 3-6 day
Summary of the method: (§4)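 Uninfected subconfluent cells (Vero or HeLa, as named) exposed to serial compound dilutions in parallel with the CPE assays, 37 °C, 3–6 days. Cell morphology examined by light microscopy; MCC = minimal concentration causing microscopically detectable changes in morphology.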

Influenza A virus = test: Antiviral activity against influenza A virus infected in dog MDCK cells assessed as reduction in virus-induced cytopathic effect incubated for 3 to 6 days by light microscopic analysis; format: functional, organism-based; conditions: Influenza A virus, MDCK
Summary of the method: (§5)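 MDCK cells, subconfluent, received influenza A or B virus together with serial compound dilutions. Incubated 3–6 days at 35 °C.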

Human alphaherpesvirus 1 = test: Antiviral activity against Herpes simplex virus 1 infected in human HEL cells assessed as reduction in virus-induced cytopathic effect incubated for 3 to 6 days by light microscopic analysis; format: functional, cell-based; conditions: Human alphaherpesvirus 1, HEL
Coxsackievirus B4 [7] = test: Antiviral activity against Human coxsackievirus B4 infected in African green monkey Vero cells assessed as reduction in virus-induced cytopathic effect incubated for 3 to 6 days by light microscopic analysis; format: functional, organism-based; conditions: Enterovirus B; summary of the method: as §2
[8] = Cytotoxicity against cat CRFK cells assessed as reduction in cell viability incubated for 3 to 6 days by MTS assay; format: cell-based, Felis catus; conditions: crfk, time 3-6 day; summary of the method: as §3
[9] = Selectivity index, ratio of MCC for human HeLa cells to EC50 for Human coxsackievirus B4 infected in human HeLa cells; format: toxicity, cell-based; summary of the method: as §1
[10] = Cytotoxicity against human HEL cells assessed as changes in cell morphology incubated for 3 to 6 days by light microscopy; format: cell-based; conditions: time 3-6 day
Summary of the method: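 Human embryonic lung fibroblasts incubated with serial compound dilutions alongside the antiviral assays, 37 °C, 3–6 days. Morphology inspected by light microscopy; minimal cytotoxic concentration taken as lowest concentration giving minimal morphological change.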

Human respirovirus 3 = test: Antiviral activity against Human parainfluenza virus 3 infected in African green monkey Vero cells assessed as reduction in virus-induced cytopathic effect incubated for 3 to 6 days by light microscopic analysis; format: functional, organism-based; conditions: Human respirovirus 3, Vero
[11] = test system: Human immunodeficiency virus 2; test: Antiviral activity against Human immunodeficiency virus 2 infected in human MT4 cells assessed as reduction in virus-induced cytopathic effect incubated for 3 to 6 days by light microscopic analysis; format: functional, organism-based; conditions: Human immunodeficiency virus 2, MT4
Feline coronavirus = test: Antiviral activity against Feline coronavirus infected in cat CRFK cells assessed as reduction in virus-induced cytopathic effect incubated for 3 to 6 days by light microscopic analysis; format: functional, organism-based; conditions: Alphacoronavirus 1, CRFK
[12] = Selectivity index, ratio of MCC for African green monkey Vero cells to EC50 for Human coxsackievirus B4 infected in African green monkey Vero cells; format: toxicity
Coxsackievirus B4 [13] = test: Antiviral activity against Human coxsackievirus B4 infected in human HeLa cells assessed as reduction in virus-induced cytopathic effect incubated for 3 to 6 days by light microscopic analysis; format: functional, organism-based; conditions: Enterovirus B; summary of the method: as §2
[14] = Selectivity index, ratio of MCC for African green monkey Vero cells to EC50 for Sindbis virus infected in African green monkey Vero cells; format: toxicity
[15] = Cytotoxicity against dog MDCK cells assessed as changes in cell morphology incubated for 3 to 6 days by light microscopy; format: cell-based, Canis lupus familiaris; conditions: time 3-6 day
Sindbis virus = test: Antiviral activity against Sindbis virus infected in African green monkey Vero cells assessed as reduction in virus-induced cytopathic effect incubated for 3 to 6 days by light microscopic analysis; format: functional, organism-based; summary of the method: as §2
Influenza B virus = test: Antiviral activity against influenza B virus infected in dog MDCK cells assessed as reduction in virus-induced cytopathic effect incubated for 3 to 6 days by light microscopic analysis; format: functional, organism-based; summary of the method: as §5
Punta Toro virus = test: Antiviral activity against Punta Toro virus infected in African green monkey Vero cells assessed as reduction in virus-induced cytopathic effect incubated for 3 to 6 days by light microscopic analysis; format: functional, organism-based; summary of the method: as §2
[16] = Cytotoxicity against African green monkey Vero cells assessed as changes in cell morphology incubated for 3 to 6 days by light microscopy; format: cell-based; conditions: chlorocebus sabaeus, time 3-6 day; summary of the method: as §4

Compound | EC50 (Vaccinia virus) [µg/mL] | EC50 [2] [µg/mL] | EC50 [3] [µg/mL] | EC50 [4] [µg/mL] | EC50 (Felid alphaherpesvirus 1) [µg/mL] | EC50 (Human alphaherpesvirus 2) [µg/mL] | EC50 [5] [µg/mL] | MCC [6] [µg/mL] | EC50 (Influenza A virus) [µg/mL] | EC50 (Human alphaherpesvirus 1) [µg/mL] | EC50 (Coxsackievirus B4 [7]) [µg/mL] | CC50 [8] [µg/mL] | selectivity ratio [9] | MCC [10] [µg/mL] | EC50 (Human respirovirus 3) [µg/mL] | EC50 [11] [µg/mL] | EC50 (Feline coronavirus) [µg/mL] | selectivity ratio [12] | EC50 (Coxsackievirus B4 [13]) [µg/mL] | MCC [15] [µg/mL] | further results
CCCNC(=S)NNC(=O)c1[nH]c2ccc(F)cc2c1-c1ccccc1 | > 100 | ≥ 2.3 | > 100 | > 100 | > 100 | > 100 | > 100 | 20 | > 100 | > 100 | 1.8 (≈ 4.86 µM) | 9.7 (≈ 26.2 µM) | 18 | 20 | > 100 | > 100 | > 100 | 56 | 1.1 (≈ 2.97 µM) | 0.8 | selectivity ratio [1]: ≥ 9; CC50 (MT4): 11 µg/mL (≈ 29.7 µM); selectivity ratio [14]: 15; EC50 (Sindbis virus): 6.5 µg/mL (≈ 17.5 µM); EC50 (Influenza B virus): > 100 µg/mL; EC50 (Punta Toro virus): > 100 µg/mL
C=CCNC(=S)NNC(=O)c1[nH]c2ccc(F)cc2c1-c1ccccc1 | > 100 | ≥ 4 | > 100 | > 100 | > 100 | > 100 | > 100 | 20 | > 100 | > 100 | 2 (≈ 5.43 µM) | 8.6 (≈ 23.3 µM) | 13 | 20 | > 100 | > 100 | > 100 | 10 | 1.5 (≈ 4.07 µM) | 4 | selectivity ratio [1]: ≥ 5; MCC [16]: 20 µg/mL; selectivity ratio [14]: ≥ 5; EC50 (Sindbis virus): ≥ 4 µg/mL; EC50 (Influenza B virus): > 100 µg/mL; EC50 (Punta Toro virus): > 100 µg/mL
CCNC(=S)NNC(=O)c1[nH]c2ccc(F)cc2c1-c1ccccc1 | > 100 | ≥ 4 | > 100 | > 100 | > 100 | > 100 | > 100 | 20 | > 100 | > 100 | 0.4 (≈ 1.12 µM) | 2.9 (≈ 8.14 µM) | 23 | 20 | > 100 | > 100 | > 100 | 50 | 0.87 (≈ 2.44 µM) | 4 | selectivity ratio [1]: ≥ 5; CC50 (MT4): 14 µg/mL (≈ 39.3 µM); MCC [16]: 20 µg/mL; selectivity ratio [14]: 6; EC50 (Influenza B virus): > 100 µg/mL; EC50 (Punta Toro virus): > 100 µg/mL
CNC(=S)NNC(=O)c1[nH]c2ccc(F)cc2c1-c1ccccc1 | > 100 | > 100 | > 100 | > 100 | > 100 | > 100 | > 100 | 20 | > 100 | > 100 | 1.7 (≈ 4.96 µM) | 7.5 (≈ 21.9 µM) | 9 | 20 | > 100 | > 100 | > 100 | 12 | 2.1 (≈ 6.13 µM) | 20 | CC50 (MT4): 18 µg/mL (≈ 52.6 µM); MCC [16]: 20 µg/mL; EC50 (Sindbis virus): > 100 µg/mL; EC50 (Influenza B virus): > 100 µg/mL; EC50 (Punta Toro virus): > 100 µg/mL
